Measurements published in EPA's CvTdb concentration-time database.

Columns and labels:
human [1] = assay: concentration in blood after dosing
How it was run: (§1)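 Data points giving concentration or amount against time came from published in vivo toxicokinetic studies and from two structured collections. PubMed searching, classifier screening and manual review located the studies. Most points were digitised from plot screenshots using WebPlotDigitizer, the rest were copied from tables, and all keep their reported units.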

human [2] = assay: concentration in expired air after dosing; conditions: dosed: methyl tert-butyl ether, 15 mg, oral, male
How it was run: as §1

human [3] = assay: concentration in blood after dosing; negative times count back from the end of exposure; conditions: inhalation
How it was run: as §1

rat = assay: concentration in blood after dosing; conditions: dosed: methylene chloride, male

CCOC(C)(C)C [ethyl tert-butyl ether]
concentration in blood [nM], human [1], dosed: ethyl tert-butyl ether, inhalation, duration: 4 hr
Conditions | 2.045 h | 4.023 h | 4.057 h | 6.068 h | 7.977 h | 9.972 h | 11.98 h | 23.9 h | 61 s | 184 s
4.5 ppm | 371 | 117 | – | – | – | – | – | – | 1320 | –
40.6 ppm | 3350 | – | 1940 | 1750 | 941 | 1100 | 762 | 171 | – | 12000

COC(C)(C)C [methyl tert-butyl ether]
dosed: methyl tert-butyl ether
Conditions | concentration in blood [nM]
human [1], 0.01 h, 38.7 ppm, inhalation, duration: 4 hr | 6650
human [1], 2 h, 4.5 ppm, inhalation, duration: 4 hr | 643
human [1], 2.004 h, 38.7 ppm, inhalation, duration: 4 hr | 2100
human [1], 3.94 h, 4.5 ppm, inhalation, duration: 4 hr | 354
human [1], 3.996 h, 38.7 ppm, inhalation, duration: 4 hr | 1020
human [1], 6.01 h, 4.5 ppm, inhalation, duration: 4 hr | 174
human [1], 6.012 h, 38.7 ppm, inhalation, duration: 4 hr | 606
human [1], 7.951 h, 4.5 ppm, inhalation, duration: 4 hr | 84
human [1], 8.029 h, 38.7 ppm, inhalation, duration: 4 hr | 395
human [1], 10.04 h, 38.7 ppm, inhalation, duration: 4 hr | 328
human [1], 12.06 h, 38.7 ppm, inhalation, duration: 4 hr | 253
human [1], 22 s, 4.5 ppm, inhalation, duration: 4 hr | 1930
human [3], 0.2914 h, 25 ppm, duration: 4 hr, male | 7860
human [3], 0.5342 h, 25 ppm, duration: 4 hr, male | 6550
human [3], 0.9123 h, 25 ppm, duration: 4 hr, male | 5510
human [3], 2.155 h, 25 ppm, duration: 4 hr, male | 3310
human [3], 6.883 h, 25 ppm, duration: 4 hr, male | 651
human [3], 20.1 h, 25 ppm, duration: 4 hr, male | 40

human [1], dosed: methyl tert-butyl ether, oral
Conditions | concentration in blood [nM]
0.9725 h, 5 mg | 99.4
1.015 h, 15 mg | 685
1.991 h, 5 mg | 41.1
2.004 h, 15 mg | 276
2.918 h, 15 mg | 108
2.982 h, 5 mg | 27.2
3.947 h, 5 mg | 18.7
4.008 h, 15 mg | 82
5.952 h, 5 mg | 13.1
5.987 h, 15 mg | 47.1
7.932 h, 5 mg | 11.7
7.966 h, 15 mg | 26.4
9.937 h, 5 mg | 10.1
9.945 h, 15 mg | 23.3
12 h, 15 mg | 13
12.02 h, 5 mg | 8.99

human [2]
Conditions | concentration in expired air [nM]
0.1656 h | 77
0.3208 h | 77
0.5071 h | 51.41
0.6649 h | 33.25
0.8305 h | 28.15
0.9935 h | 21.17
1.508 h | 12.95
1.995 h | 9.141
2.999 h | 6.25
3.99 h | 2.876
4.996 h | 2.574
5.99 h | 1.41

human [3], dosed: methyl tert-butyl ether, 25 ppm, duration: 4 hr, male, during exposure
Conditions | concentration in blood [nM]
-4 h | 117
-3.335 h | 6640
-2.225 h | 7880
-1.277 h | 9780
-0.1674 h | 10600

ClCCl [methylene chloride]
Conditions | concentration in blood [ng/mL]
human [3], 1.928 h, dosed: methylene chloride, 350 ppm, duration: 6 hr | 899
human [3], 2.051 h, dosed: methylene chloride, 100 ppm, duration: 6 hr | 155
human [3], 5.959 h, dosed: methylene chloride, 100 ppm, duration: 6 hr | 62.4
human [3], 6.02 h, dosed: methylene chloride, 350 ppm, duration: 6 hr | 342
human [3], 16.03 h, dosed: methylene chloride, 100 ppm, duration: 6 hr | 12
human [3], 16.07 h, dosed: methylene chloride, 350 ppm, duration: 6 hr | 77.4
human [3], 23.99 h, dosed: methylene chloride, 350 ppm, duration: 6 hr | 36
human [3], 276 s, dosed: methylene chloride, 350 ppm, duration: 6 hr | 5760
rat, 0.1027 h, 125 mg/kg, oral, Wistar | 114000
rat, 0.1096 h, 125 mg/kg, oral, Wistar | 35700
rat, 0.1406 h, 125 mg/kg, oral, Wistar | 101000
rat, 0.1438 h, 125 mg/kg, oral, Wistar | 37300
rat, 0.1715 h, 125 mg/kg, oral, Wistar | 96200
rat, 0.1781 h, 125 mg/kg, oral, Wistar | 38700
rat, 0.2228 h, 125 mg/kg, oral, Wistar | 93900
rat, 0.2329 h, 125 mg/kg, oral, Wistar | 39900
rat, 0.2708 h, 125 mg/kg, oral, Wistar | 88100
rat, 0.2808 h, 125 mg/kg, oral, Wistar | 41000
rat, 0.3223 h, 125 mg/kg, oral, Wistar | 79600
rat, 0.3356 h, 125 mg/kg, oral, Wistar | 39800
rat, 0.3704 h, 125 mg/kg, oral, Wistar | 71100
rat, 0.3836 h, 125 mg/kg, oral, Wistar | 38300
rat, 0.4252 h, 125 mg/kg, oral, Wistar | 65400
rat, 0.4315 h, 125 mg/kg, oral, Wistar | 34600
rat, 0.5041 h, 125 mg/kg, oral, Wistar | 57100
rat, 0.5205 h, 125 mg/kg, oral, Wistar | 36100
rat, 0.7539 h, 125 mg/kg, oral, Wistar | 41600
rat, 0.7671 h, 125 mg/kg, oral, Wistar | 27600
rat, 1.007 h, 125 mg/kg, oral, Wistar | 31400
rat, 1.014 h, 125 mg/kg, oral, Wistar | 24000
rat, 1.5 h, 125 mg/kg, oral, Wistar | 16900
rat, 1.514 h, 125 mg/kg, oral, Wistar | 14900
rat, 2.002 h, 125 mg/kg, oral, Wistar | 8750
rat, 2.014 h, 125 mg/kg, oral, Wistar | 9350
rat, 2.498 h, 125 mg/kg, oral, Wistar | 3470
rat, 2.514 h, 125 mg/kg, oral, Wistar | 11300
rat, 3.014 h, 125 mg/kg, oral, Wistar | 9840
rat, 3.507 h, 125 mg/kg, oral, Wistar | 6900
rat, 4.007 h, 125 mg/kg, oral, Wistar | 5980
rat, 4.507 h, 125 mg/kg, oral, Wistar | 4860
rat, 5 h, 125 mg/kg, oral, Wistar | 1820
rat, 129 s, 125 mg/kg, oral, Wistar | 59800
rat, 173 s, 125 mg/kg, oral, Wistar | 15700
rat, 247 s, 125 mg/kg, oral, Wistar | 29800
rat, 248 s, 125 mg/kg, oral, Wistar | 101000

Conditions | concentration in blood [ng/mL]
human [3], -2.858 h, dosed: methylene chloride, 350 ppm, duration: 6 hr, during exposure | 5830
human [3], -2.95 h, dosed: methylene chloride, 100 ppm, duration: 6 hr, during exposure | 1090
human [3], -58 s, dosed: methylene chloride, 100 ppm, duration: 6 hr, during exposure | 1020
rat, 0.5086 h, 100000 ppm, dermal, duration: 4 hr, Fischer-344 | 57300
rat, 0.5196 h, 60000 ppm, dermal, duration: 4 hr, Fischer-344 | 29800
rat, 0.5257 h, 30000 ppm, dermal, duration: 4 hr, Fischer-344 | 11300
rat, 1.007 h, 100000 ppm, dermal, duration: 4 hr, Fischer-344 | 67300
rat, 1.008 h, 60000 ppm, dermal, duration: 4 hr, Fischer-344 | 45900
rat, 1.013 h, 30000 ppm, dermal, duration: 4 hr, Fischer-344 | 21100
rat, 1.988 h, 100000 ppm, dermal, duration: 4 hr, Fischer-344 | 79800
rat, 1.99 h, 60000 ppm, dermal, duration: 4 hr, Fischer-344 | 43400
rat, 1.996 h, 30000 ppm, dermal, duration: 4 hr, Fischer-344 | 30000
rat, 2.977 h, 100000 ppm, dermal, duration: 4 hr, Fischer-344 | 97700
rat, 2.987 h, 60000 ppm, dermal, duration: 4 hr, Fischer-344 | 44700
rat, 2.989 h, 30000 ppm, dermal, duration: 4 hr, Fischer-344 | 29800
rat, 3.973 h, 100000 ppm, dermal, duration: 4 hr, Fischer-344 | 98100
rat, 3.974 h, 60000 ppm, dermal, duration: 4 hr, Fischer-344 | 52200
rat, 3.978 h, 30000 ppm, dermal, duration: 4 hr, Fischer-344 | 23600
